According to ChEMBL document CHEMBL4834436, “Discovery of the S1P2 Antagonist GLPG2938 (1-[2-Ethoxy-6-(trifluoromethyl)-4-pyridyl]-3-[[5-methyl-6-[1-methyl-3-(trifluoromethyl)pyrazol-4-yl]pyridazin-3-yl]methyl]urea), a Preclinical Candidate for the Treatment of Idiopathic Pulmonary Fibrosis” (J Med Chem, 2021):
Converted amounts (≈) assume the structure as drawn. The source made the active and inactive calls. No cut-off for these calls is given here.

Columns and labels:
[1] = Clearance in beagle dog at 1 mg/kg, iv measured up to 24 hrs by LC-MS/MS analysis; assay type: ADME, organism-based, Canis lupus familiaris; details: in vivo
Summary of the method: (§1)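 Non-naive male Beagle dogs (n = 3) given 1 mg/kg iv as 10 min infusion; after 3-day washout, oral gavage 5 or 1 mg/kg in PEG400/MC 0.5% or MC 0.5% after ≥12 h fast. Jugular or cephalic blood into lithium heparin to 24 h; plasma analysed. Plasma protein binding: 5 μM compound, 4 h incubation.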

[2] = Plasma protein binding beagle dog plasma at 5 uM incubated for 4 hrs; assay type: ADME, cell-free, Canis lupus familiaris; details: read-out: PPB (converted); summary of the method: as §1
[3] = Intrinsic clearance unbound in mouse liver microsomes at 1 uM […] by LC-MS/MS analysis; assay type: ADME, Microsome
[4] = Volume of distribution at steady state in CD1 mouse at 1 mg/kg, iv measured up to 24 hrs by LC-MS/MS analysis; assay type: ADME, organism-based; details: in vivo, read-out: Vdss
Summary of the method: (§2)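 Male CD1 mice, composite design, n = 6 per route; iv 1 mg/kg in PEG200/water 60/40, oral gavage 5 mg/kg in Tween 80/MC 0.5% or PEG400/MC 0.5% after ≥12 h fast. Li-heparin blood sampled to 24 h, plasma by LC-MS/MS; noncompartmental analysis. Plasma protein binding: 5 μM compound, 4 h incubation.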

[5] = target: T1, Sphingosine 1-phosphate receptor 2 (Homo sapiens, UniProt O95136); assay: Antagonist activity at recombinant human S1P2 receptor in HFL1 cells assessed as inhibition of EC80 S1P-induced IL8 release measured as unbound concentration incubated for 16 to 24 hrs in presence of 2% HSA by ELISA; assay type: functional, cell-based; details: filed as antagonist, time 16-24 hrs
Summary of the method: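 IL8 IC50 from the 2% HSA condition converted to free IC50 = IC50 × fu,medium, where fu,medium is estimated from human plasma protein binding fraction unbound and the serum percentage used in the assay.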

[6] = Thermodynamic solubility in FaSSIF; assay type: physicochemical; details: read-out: Therm_solubility
CYP3A4 = CYP3A4 (Homo sapiens, UniProt P08684); assay: Inhibition of recombinant CYP3A4 (unknown origin) at 10 uM; assay type: ADME
[7] = target: T1, Sphingosine 1-phosphate receptor 2; assay: Antagonist activity at human S1P2 receptor expressed in CHO cells assessed as EC80 S1P-induced calcium flux measured for 3 mins by fluorescence assay; assay type: functional, cell-based
Summary of the method: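 Same dye-loaded, starved human S1P2-CHO cells; after agonist readout, 15 min at 37 °C, then stimulated with S1P at EC80, fluorescence read 3 min. Max/baseline ratio normalized to vehicle and S1P EC80. 10-point 1/3 dilutions from 20 μM final; IC50 derived; geometric mean of ≥2 runs.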

[8] = target: T1, Sphingosine 1-phosphate receptor 2; assay: Antagonist activity at recombinant human S1P2 receptor in HFL1 cells assessed as inhibition of EC80 S1P-induced IL8 release incubated for 16 to 24 hrs in presence of 2% HSA by ELISA; assay type: functional, cell-based
Summary of the method: (§3)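 HFL-1 lung fibroblasts seeded in 96- or 384-well plates, then medium replaced by starvation medium with 1% heat-inactivated FBS, ±1.95% HSA (2% HSA condition), 16–24 h. 10-point 1/3 dilutions, 30 μM top final, 1 h, then S1P at EC80 (without HSA: 1 μM 96-well or 0.5 μM 384-well; with HSA: 5 or 2 μM).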

CYP2C9 = CYP2C9 (Homo sapiens, UniProt P11712); assay: Inhibition of recombinant CYP2C9 (unknown origin) at 10 uM; assay type: ADME
[9] = Clearance in Sprague-Dawley rat at 1 mg/kg, iv measured up to 24 hrs by LC-MS/MS analysis; assay type: ADME, organism-based; details: in vivo
Summary of the method: (§4)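 Male Sprague-Dawley rats (6–8 weeks), n = 3 per route; iv bolus 1 mg/kg in PEG200/water 60/40; gavage 5 or 10 mg/kg in PEG400/MC 0.5% after ≥12 h fast. Li-heparin plasma sampled to 24 h, LC-MS/MS, noncompartmental analysis. Plasma protein binding: 5 μM compound, 4 h incubation.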

[10] = target: T1, Sphingosine 1-phosphate receptor 2; assay: Antagonist activity at recombinant human S1P2 receptor in HFL1 cells assessed as inhibition of EC80 S1P-induced IL8 release incubated for 16 to 24 hrs in absence of HSA by ELISA; assay type: functional, cell-based; summary of the method: as §3
[11] = Clearance in CD1 mouse at 1 mg/kg, iv measured up to 24 hrs by LC-MS/MS analysis; assay type: ADME, organism-based; details: in vivo; summary of the method: as §2
[12] = Half life in CD1 mouse at 1 mg/kg, iv measured up to 24 hrs by LC-MS/MS analysis; assay type: ADME, organism-based; details: in vivo; summary of the method: as §2
[13] = Oral bioavailability in beagle dog at 5 mg/kg measured up to 24 hrs by LC-MS/MS analysis; assay type: ADME, organism-based, Canis lupus familiaris; details: in vivo; summary of the method: as §1
[14] = Half life in Sprague-Dawley rat at 1 mg/kg, iv measured up to 24 hrs by LC-MS/MS analysis; assay type: ADME, organism-based; details: in vivo; summary of the method: as §4
[15] = Intrinsic clearance unbound in human liver microsomes at 1 uM […] by LC-MS/MS analysis; assay type: ADME, Microsome
[16] = Thermodynamic solubility in FaSSGF at pH 1.6; assay type: physicochemical; details: read-out: Therm_solubility
[17] = Plasma protein binding CD1 mouse plasma at 5 uM incubated for 4 hrs; assay type: ADME, cell-free; details: read-out: PPB (converted); summary of the method: as §2
[18] = target: T1, Sphingosine 1-phosphate receptor 2; assay: Antagonist activity at recombinant human S1P2 receptor expressed in CHO cells assessed as EC80 S1P-induced activation incubated for 4 hrs in presence of [35S]GTPgammaS by Topcount reader; assay type: functional, cell-based
Summary of the method: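 Membranes from stable lines overexpressing recombinant human S1P2, preincubated with PVT-WGA SPA beads, mixed with compound serial dilutions, [35S]GTPγS and S1P at EC80. Incubated 4 h at room temperature, centrifuged, scintillation counted. Antagonist mode; IC50 as geometric mean of ≥2 runs.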

[19] = Plasma protein binding Sprague-Dawley rat plasma at 5 uM incubated for 4 hrs; assay type: ADME, cell-free; details: read-out: PPB (converted); summary of the method: as §4
[20] = Oral bioavailability in CD1 mouse at 5 mg/kg measured up to 24 hrs by LC-MS/MS analysis; assay type: ADME, organism-based; details: in vivo; summary of the method: as §2
[21] = Volume of distribution at steady state in Sprague-Dawley rat at 1 mg/kg, iv measured up to 24 hrs by LC-MS/MS analysis; assay type: ADME, organism-based; details: in vivo, read-out: Vdss; summary of the method: as §4
[22] = Half life in beagle dog at 1 mg/kg, iv measured up to 24 hrs by LC-MS/MS analysis; assay type: ADME, organism-based, Canis lupus familiaris; details: in vivo; summary of the method: as §1
[23] = Volume of distribution at steady state in beagle dog at 1 mg/kg, iv measured up to 24 hrs by LC-MS/MS analysis; assay type: ADME, organism-based, Canis lupus familiaris; details: in vivo, read-out: Vdss; summary of the method: as §1
[24] = Oral bioavailability in Sprague-Dawley rat at 5 mg/kg measured up to 24 hrs by LC-MS/MS analysis; assay type: ADME, organism-based; details: in vivo; summary of the method: as §4
CYP2C19 = CYP2C19 (Homo sapiens, UniProt P33261); assay: Inhibition of recombinant CYP2C19 (unknown origin) at 10 uM; assay type: ADME
Mus musculus [25] = assay: Antifibrotic activity against intranasal bleomycin-induced C57BL/6 mouse lung fibrosis model assessed as reduction in Ashcroft score at 1 to 10 mg/kg, po twice daily for 14 days; assay type: functional, organism-based; details: dose 1-10 mg/kg, time 14.0 day
Summary of the method: (§5)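 Male C57BL/6 mice (7–8 weeks on arrival, one week acclimation) given bleomycin intranasally; prophylactic oral dosing twice daily for 14 days. Lungs scored histologically by Matsuse-modified Ashcroft score; 14–15 mice per group; Mann–Whitney vs bleomycin/vehicle.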

Fibroblast = assay: Prevention of S1P-induced human pulmonary fibroblasts contraction in collagen gel lattice mixture pretreated with TGFbeta for 72 hrs followed by treated at 0.5 to 5 uM compound incubated for 2 hrs then treated with S1P for 1 hr; assay type: functional, cell-based; details: dose 0.5-5 µM, time 96.0 hrs, in the assay text read “96 hrs” for “72 hrs”
Summary of the method: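 Normal human lung fibroblasts pretreated 4 days with 1 ng/mL TGF-β, embedded in neutralized collagen I gels (200,000 cells/gel), kept 72 h in serum-free FGM with TGF-β for stress build-up. Compound added for 2 h, then 1 μM S1P; gels released and incubated 1 h at 37 °C; gel area imaged. Mean with 95% CI.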

[26] = target: Voltage-gated inwardly rectifying potassium channel KCNH2 (Homo sapiens, UniProt Q12809); assay: Inhibition of human ERG
[27] = Oral bioavailability in beagle dog at 1 mg/kg measured up to 24 hrs by LC-MS/MS analysis; assay type: ADME, organism-based, Canis lupus familiaris; details: in vivo; summary of the method: as §1
[28] = Oral bioavailability in Sprague-Dawley rat at 10 mg/kg measured up to 24 hrs by LC-MS/MS analysis; assay type: ADME, organism-based; details: in vivo; summary of the method: as §4
Mus musculus [29] = assay: Antifibrotic activity against intranasal bleomycin-induced C57BL/6 mouse lung fibrosis model assessed as reduction in Ashcroft score at 3 to 30 mg/kg, po twice daily for 14 days; assay type: functional, organism-based; details: dose 3-30 mg/kg, time 14.0 day; summary of the method: as §5

T1 sequence (O95136 whole entry): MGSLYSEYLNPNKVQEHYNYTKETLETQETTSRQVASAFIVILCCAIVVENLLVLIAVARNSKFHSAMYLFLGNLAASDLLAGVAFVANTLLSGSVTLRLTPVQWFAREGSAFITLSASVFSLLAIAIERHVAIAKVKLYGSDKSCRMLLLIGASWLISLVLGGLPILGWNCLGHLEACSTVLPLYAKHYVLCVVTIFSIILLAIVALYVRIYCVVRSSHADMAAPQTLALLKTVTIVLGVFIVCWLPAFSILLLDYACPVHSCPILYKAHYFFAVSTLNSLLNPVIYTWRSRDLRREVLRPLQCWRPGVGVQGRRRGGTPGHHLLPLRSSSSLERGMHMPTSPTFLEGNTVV
Chain of CYP2C9 (P11712 whole entry): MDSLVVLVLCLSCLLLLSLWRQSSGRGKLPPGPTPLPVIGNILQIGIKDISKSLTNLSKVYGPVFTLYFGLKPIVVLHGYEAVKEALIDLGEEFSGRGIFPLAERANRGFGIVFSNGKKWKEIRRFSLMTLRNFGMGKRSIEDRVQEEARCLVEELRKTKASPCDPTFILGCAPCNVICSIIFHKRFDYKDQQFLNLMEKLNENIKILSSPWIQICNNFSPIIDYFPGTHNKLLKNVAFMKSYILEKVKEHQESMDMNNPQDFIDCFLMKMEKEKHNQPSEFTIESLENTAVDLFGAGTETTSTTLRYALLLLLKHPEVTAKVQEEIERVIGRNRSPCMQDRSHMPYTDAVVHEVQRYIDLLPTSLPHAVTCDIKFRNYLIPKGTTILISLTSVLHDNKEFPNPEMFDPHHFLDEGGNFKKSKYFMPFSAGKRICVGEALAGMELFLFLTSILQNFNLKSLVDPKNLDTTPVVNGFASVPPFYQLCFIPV
Chain of CYP3A4 (P08684 whole entry): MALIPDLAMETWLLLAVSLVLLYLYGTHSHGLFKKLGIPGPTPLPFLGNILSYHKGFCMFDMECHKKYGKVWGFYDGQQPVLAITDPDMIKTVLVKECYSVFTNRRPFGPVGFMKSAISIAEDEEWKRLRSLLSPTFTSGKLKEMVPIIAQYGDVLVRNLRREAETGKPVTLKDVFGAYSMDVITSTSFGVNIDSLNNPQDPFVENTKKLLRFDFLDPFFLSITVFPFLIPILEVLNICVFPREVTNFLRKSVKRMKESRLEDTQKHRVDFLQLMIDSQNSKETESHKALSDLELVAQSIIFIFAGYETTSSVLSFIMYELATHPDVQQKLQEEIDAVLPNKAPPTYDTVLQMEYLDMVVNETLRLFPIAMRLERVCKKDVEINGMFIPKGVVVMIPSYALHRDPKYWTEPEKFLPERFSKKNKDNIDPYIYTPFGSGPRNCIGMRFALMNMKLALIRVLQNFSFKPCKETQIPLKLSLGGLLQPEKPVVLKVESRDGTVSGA
Chain of CYP2C19 (P33261 whole entry): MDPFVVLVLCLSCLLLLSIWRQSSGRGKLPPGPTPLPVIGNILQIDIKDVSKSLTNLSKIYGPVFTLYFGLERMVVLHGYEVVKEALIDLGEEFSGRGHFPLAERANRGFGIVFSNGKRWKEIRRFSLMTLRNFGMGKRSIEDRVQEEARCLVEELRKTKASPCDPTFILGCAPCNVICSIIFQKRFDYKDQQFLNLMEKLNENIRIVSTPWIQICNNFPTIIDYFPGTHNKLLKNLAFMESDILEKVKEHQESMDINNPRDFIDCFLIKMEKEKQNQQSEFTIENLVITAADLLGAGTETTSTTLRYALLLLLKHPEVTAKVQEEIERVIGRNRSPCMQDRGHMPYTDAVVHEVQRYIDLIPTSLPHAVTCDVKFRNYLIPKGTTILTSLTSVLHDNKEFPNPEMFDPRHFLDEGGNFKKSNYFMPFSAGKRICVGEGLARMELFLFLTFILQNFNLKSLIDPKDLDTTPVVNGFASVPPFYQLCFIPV
Chain of Voltage-gated inwardly rectifying potassium channel KCNH2 (Q12809 whole entry): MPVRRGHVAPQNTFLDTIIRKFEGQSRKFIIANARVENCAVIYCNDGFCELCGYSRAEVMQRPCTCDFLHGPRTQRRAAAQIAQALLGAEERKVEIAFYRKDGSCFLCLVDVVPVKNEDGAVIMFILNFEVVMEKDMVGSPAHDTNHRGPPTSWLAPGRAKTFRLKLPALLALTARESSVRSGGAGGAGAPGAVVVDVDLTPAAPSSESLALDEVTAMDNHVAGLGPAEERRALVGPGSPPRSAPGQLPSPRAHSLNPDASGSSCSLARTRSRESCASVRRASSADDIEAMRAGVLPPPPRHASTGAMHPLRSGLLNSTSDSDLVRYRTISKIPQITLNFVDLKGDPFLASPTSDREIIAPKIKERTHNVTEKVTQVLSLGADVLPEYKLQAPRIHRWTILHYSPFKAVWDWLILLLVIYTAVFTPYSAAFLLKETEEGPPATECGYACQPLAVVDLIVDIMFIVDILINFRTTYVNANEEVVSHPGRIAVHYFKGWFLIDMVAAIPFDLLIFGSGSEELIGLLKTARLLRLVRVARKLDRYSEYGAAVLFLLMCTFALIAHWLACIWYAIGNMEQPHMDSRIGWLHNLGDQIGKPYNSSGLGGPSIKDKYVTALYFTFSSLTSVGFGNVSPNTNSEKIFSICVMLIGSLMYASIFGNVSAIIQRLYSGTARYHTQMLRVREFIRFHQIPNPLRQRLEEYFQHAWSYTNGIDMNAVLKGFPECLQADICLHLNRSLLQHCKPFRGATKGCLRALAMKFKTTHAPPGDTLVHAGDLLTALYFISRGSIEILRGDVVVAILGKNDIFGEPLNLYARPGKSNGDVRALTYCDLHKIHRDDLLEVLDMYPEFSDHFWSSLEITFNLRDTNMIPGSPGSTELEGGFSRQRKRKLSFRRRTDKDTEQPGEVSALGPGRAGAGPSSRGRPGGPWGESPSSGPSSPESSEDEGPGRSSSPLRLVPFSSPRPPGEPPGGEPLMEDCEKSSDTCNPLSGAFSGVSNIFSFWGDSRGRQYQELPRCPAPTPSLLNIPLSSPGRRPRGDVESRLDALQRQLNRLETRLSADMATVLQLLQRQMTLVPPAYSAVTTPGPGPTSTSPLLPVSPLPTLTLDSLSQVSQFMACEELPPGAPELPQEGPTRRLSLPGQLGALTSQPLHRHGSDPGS

Structure (SMILES) | clearance [1] [mL/min/kg] | fraction unbound at 4 h, 5 µM [2] | CL free [3] [L/h/kg] | Vd [4] [L/kg] | fIC50 [5] [nM] | solubility thermodynamic [6] [µg/mL] | IC50 [7] [µM] | IC50 [8] [nM] | clearance [9] [mL/min/kg] | IC50 [10] [nM] | clearance [11] [mL/min/kg] | half-life [12] [min] | half-life [14] [min] | CL free [15] [L/h/kg] | solubility thermodynamic [16] [µg/mL] | fraction unbound at 4 h, 5 µM [17] | IC50 [18] [µM] | fraction unbound at 4 h, 5 µM [19] | bioavailability [20] [%] | Vd [21] [L/kg] | other results
CCOc1cc(NC(=O)NCc2cc(C)c(-c3cn(C)nc3C(F)(F)F)nn2)cc(Cl)n1 | 7.83 | 0.016 | < 23 | 0.49 | 1 | 36 (≈ 76.6 µM) | 7.7 | 45 | 4.17 | 20 | 10.3 | 33 | 66 | < 2.6 | 5 (≈ 10.6 µM) | 0.002 | 20 | 0.001 | 20 | 0.38 | inhibition at 10 µM (CYP3A4): 23%; inhibition at 10 µM (CYP2C9): 58%; bioavailability [13]: 30%; half-life [22]: 186 min; Vd [23]: 2.1 L/kg; bioavailability [24]: 10%; inhibition at 10 µM (CYP2C19): 61%
CCOc1cc(NC(=O)NCc2cc(C)c(-c3cn(C)nc3C(F)(F)F)nn2)cc(C(F)(F)F)n1 | 1.67 | 0.003 | 8.4 | 0.81 | 0.6 | 23 (≈ 45.7 µM) | 8.8 | 87 | 1.52 | 29 | 4 | 138 | 162 | < 2.3 | 2.7 (≈ 5.36 µM) | 0.001 | 29 | < 0.001 | 64 | 0.35 | Activity (Mus musculus [25]): Active; Activity (Fibroblast): Active; inhibition (INH) [26]: Not Active; half-life [22]: 456 min; Vd [23]: 1.1 L/kg; bioavailability [24]: 29%
CCOc1nc(C)cc(NC(=O)NCc2cc(C)c(-c3cn(C)nc3C(F)(F)F)nn2)c1C | 11 | 0.022 | 17 | 0.47 | 1.3 | 15 (≈ 32.4 µM) | 4.5 | 49 | 6.17 | 16 | 12.2 | 27 | 60 | 2.2 | 505 (≈ 1090 µM) | 0.014 | 16 | 0.004 | 29 | 0.54 | bioavailability [27]: 39%; bioavailability [28]: 84%; half-life [22]: 96 min; Vd [23]: 1.5 L/kg; Activity (Mus musculus [29]): Active
